From publication PMC9998351 (Steroids, 2023)
Several values for one entry are separate records, joined by “and”; a condition that tells them apart may be missing. Identical values can stand only once. Entries after “also recorded” stand apart in the source; their conditions may differ.

Assays:
[1] = Oral pharmacokinetics and bioavailability in rats; assay type: in vivo; conditions: for Vd/F: Vz/F; for AUC(0-t): AUClast; for AUC(0-inf): AUCinf; for half-life: T1/2, male rats
Procedure, shortened: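 Sprague Dawley rats (8–12 wk, 3/sex/group, catheterised jugular vein) got one oral gavage dose of 10 or 50 mg/kg. Dose was a solution in cremophor:ethanol:saline (1:1:8), pH 4.0, at 10 ml/kg. EDTA plasma was collected at 5, 15, 30 min, 1, 2, 4, 6 and 24 h, precipitated with acetonitrile, and quantified by LC-MS/MS against abiraterone internal standard. Noncompartmental parameters; bioavailability from oral AUClast versus IV.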

[2] = Acute toxicity; assay type: in vivo, mice; conditions: male, Nude, mouse, in vivo, ip
[3] = tested on: male Nude mice; test: Acute toxicity; assay type: in vivo; conditions: male nude mice
[4] = Chronic dosing toxicity in male nude mice; assay type: in vivo; conditions: male, Nude, mouse, in vivo, ip
[5] = tested on: male Nude mice; test: Chronic dosing toxicity in male nude mice; assay type: in vivo; conditions: male nude mice
[6] = Acute toxicity; assay type: in vivo, mice; conditions: male, CD-1, mouse, in vivo, po
[7] = tested on: male CD-1 mice; test: Acute toxicity; assay type: in vivo; conditions: male CD-1 mice
[8] = tested on: CRPC CWR22Rv1 xenograft tumors; conditions: ref [26], cited from earlier work
[9] = male rats, 10 mg/kg PO, GeoMean
[10] = male rats, 10 mg/kg PO, individual rat, listed as VNPP433-3β, 10 mg/kg
[11] = male rats, 50 mg/kg PO, GeoMean
[12] = male rats, 50 mg/kg PO, individual rat, listed as VNPP433-3β, 50 mg/kg
[13] = male, Sprague Dawley, rat, plasma, po, 10 mg/kg, male rats, 10 mg/kg PO, GeoMean
[14] = male, Sprague Dawley, rat, plasma, po, 10 mg/kg, male rats, 10 mg/kg PO, individual rat
[15] = male, Sprague Dawley, rat, plasma, po, 50 mg/kg, male rats, 50 mg/kg PO, GeoMean
[16] = male, Sprague Dawley, rat, plasma, po, 50 mg/kg, male rats, 50 mg/kg PO, individual rat

## C[C@]12CC[C@H](n3ccnc3)CC1=CC[C@@H]1[C@@H]2CC[C@]2(C)C(n3cnc4ccccc43)=CC[C@@H]12 [Compound 2, 3β-(1H-imidazole-1-yl)-17-(1H-benzimidazole-1-yl)-androsta-5,16-diene]
[1]; female, Sprague Dawley, rat, plasma, po, 10 mg/kg, Cmax, female rats, 10 mg/kg PO, GeoMean
  Cmax: 594 ng/mL
[1]; female, Sprague Dawley, rat, plasma, po, 10 mg/kg, Cmax, female rats, 10 mg/kg PO, individual rat
  Cmax: 755 ng/mL
[1]; female, Sprague Dawley, rat, plasma, po, 10 mg/kg, Tmax, female rats, 10 mg/kg PO, GeoMean
  Tmax: 6 h
[1]; female, Sprague Dawley, rat, plasma, po, 10 mg/kg, Tmax, female rats, 10 mg/kg PO, individual rat
  Tmax: 6 h
[1]; female, Sprague Dawley, rat, plasma, po, 10 mg/kg, female rats, 10 mg/kg PO, GeoMean
  Vd/F: 16.3 L/kg
[1]; female, Sprague Dawley, rat, plasma, po, 10 mg/kg, female rats, 10 mg/kg PO, individual rat
  Vd/F: 12.7 L/kg
[1]; female, Sprague Dawley, rat, plasma, po, 50 mg/kg, female rats, 50 mg/kg PO, GeoMean
  AUC(0-t): 80000 ng·h/mL
[1]; female, Sprague Dawley, rat, plasma, po, 50 mg/kg, female rats, 50 mg/kg PO, individual rat
  AUC(0-t): 76800 ng·h/mL
[1]; female, Sprague Dawley, rat, plasma, po, 50 mg/kg, Cmax, female rats, 50 mg/kg PO, GeoMean
  Cmax: 4500 ng/mL
[1]; female, Sprague Dawley, rat, plasma, po, 50 mg/kg, Cmax, female rats, 50 mg/kg PO, individual rat
  Cmax: 4380 ng/mL
[1]; female, Sprague Dawley, rat, plasma, po, 50 mg/kg, Tmax, female rats, 50 mg/kg PO, GeoMean
  Tmax: 24 h
[1]; female, Sprague Dawley, rat, plasma, po, 50 mg/kg, Tmax, female rats, 50 mg/kg PO, individual rat
  Tmax: 23.3 h
[1]; [9]
  AUC% Extrap: 16.5%
  Cmax/D: 61.3 ng/mL/mg/kg
[1]; [10]
  AUC% Extrap: 24.4% and 9.55% and 19.3%
  AUCinf: 364 µg·min/mL and 715 µg·min/mL
  AUClast: 329 µg·min/mL and 577 µg·min/mL
  CL/F: 27.5 mL/min/kg and 14.0 mL/min/kg
  Cmax: 460 ng/mL and 715 ng/mL
  Cmax/D: 70.2 ng/mL/mg/kg and 46.0 ng/mL/mg/kg and 71.5 ng/mL/mg/kg
  T1/2: 6.3 h and 9.0 h
  Vz/F: 15.0 L/kg and 10.9 L/kg
[1]; [11]
  AUC% Extrap: 79.5%
  Cmax/D: 54.5 ng/mL/mg/kg
[1]; male rats, 50 mg/kg PO, individual rat
  Tmax: 6 h
[1]; [12]
  AUC% Extrap: 94.3% and 66.9%
  AUClast: 4460 µg·min/mL and 3600 µg·min/mL
  Cmax: 3430 ng/mL and 3160 ng/mL
  Cmax/D: 37.4 ng/mL/mg/kg and 68.6 ng/mL/mg/kg and 63.2 ng/mL/mg/kg
  Tmax: 6 h
[1]; male rats, PO
  Time of peak of PO concentration-time profiles: 6 h
[1]; [13]
  AUC(0-inf): 9380 ng·h/mL
  AUC(0-t): 7700 ng·h/mL
  Vd/F: 12.6 L/kg
[1]; [14]
  AUC(0-inf): 11400 ng·h/mL
  AUC(0-t): 8650 ng·h/mL
  Vd/F: 12.4 L/kg
[1]; male, Sprague Dawley, rat, plasma, po, 10 mg/kg, CL/F, male rats, 10 mg/kg PO, GeoMean
  CL/F: 17.8 mL/min/kg
[1]; male, Sprague Dawley, rat, plasma, po, 10 mg/kg, CL/F, male rats, 10 mg/kg PO, individual rat
  CL/F: 14.6 mL/min/kg
[1]; male, Sprague Dawley, rat, plasma, po, 10 mg/kg, Cmax, male rats, 10 mg/kg PO, GeoMean
  Cmax: 613 ng/mL
[1]; male, Sprague Dawley, rat, plasma, po, 10 mg/kg, Cmax, male rats, 10 mg/kg PO, individual rat
  Cmax: 702 ng/mL
[1]; male, Sprague Dawley, rat, plasma, po, 10 mg/kg, 10 mg/kg PO, GeoMean
  half-life: 8.22 h
[1]; male, Sprague Dawley, rat, plasma, po, 10 mg/kg, 10 mg/kg PO, individual rat
  half-life: 9.8 h
[1]; male, Sprague Dawley, rat, plasma, po, 10 mg/kg, Tmax, male rats, 10 mg/kg PO, GeoMean
  Tmax: 6 h
[1]; male, Sprague Dawley, rat, plasma, po, 10 mg/kg, Tmax, male rats, 10 mg/kg PO, individual rat
  Tmax: 6 h
[1]; [15]
  AUC(0-t): 56200 ng·h/mL
  Vd/F: 14.6 L/kg
[1]; [16]
  AUC(0-t): 39700 ng·h/mL
  Vd/F: 14.4 L/kg
[1]; male, Sprague Dawley, rat, plasma, po, 50 mg/kg, CL/F, male rats, 50 mg/kg PO, GeoMean
  CL/F: 1.71 mL/min/kg
[1]; male, Sprague Dawley, rat, plasma, po, 50 mg/kg, Cmax, male rats, 50 mg/kg PO, GeoMean
  Cmax: 2730 ng/mL
[1]; male, Sprague Dawley, rat, plasma, po, 50 mg/kg, Cmax, male rats, 50 mg/kg PO, individual rat
  Cmax: 1870 ng/mL
[1]; male, Sprague Dawley, rat, plasma, po, 50 mg/kg, Tmax, male rats, 50 mg/kg PO, GeoMean
  Tmax: 9.52 h
[1]; rats, PO dosing, text (and beyond)
  Extrapolated percentage of AUC0-inf: 17–82%
[2]
  MTD at 2 weeks: 50 mg/kg
[3]; 100 mg/kg single intraperitoneal dose, 3 mice, 100 mg/kg
  Mortality: one mouse died in the 100 mg/kg group
[3]; 25 and 50 mg/kg single intraperitoneal dose, two weeks
  Signs of toxicity: did not exhibit any signs of toxicity
[4]
  MTD at 14 days: 25 to 50 mg/kg
[5]; 0.5 MTD group, five days a week for two weeks, day 7
  Mortality: Two mice died
[5]; chronic dosing 0.2 MTD and MTD groups, 14 days
  Condition of other groups: looked healthy
[6]
  NOAEL at 72 h: > 300 mg/kg
[7]; 100 mg/kg PO, observed 72 hrs
  Tolerability and mortality: well tolerated, and no mortality was observed
[7]; 1000 mg/kg PO, 3 mice, 1000 mg/kg
  Mortality: two mice died on days 2 and the third mice died on day 3; also recorded: Two mice were in a moribund stage and found dead 36 hrs. post dose, the third mice died 72 hrs. post dose
[7]; 1000 mg/kg PO, after 24 hrs
  Clinical signs: piloerection, apathy (inactive) and hypothermia
[7]; all three dose groups (100, 300, 1000 mg/kg PO), postmortem
  Gross necropsy, organ toxicity: no evident organ toxicity
[7]; low (100 mg/kg) and medium (300 mg/kg) dose PO, after 72 hrs
  Signs of toxicity at necropsy: no signs of toxicity were observed
[8]; CWR22Rv1 xenograft study
  Host toxicity: no apparent host toxicity
[8]; CWR22Rv1 xenograft, 2 at 7.53-fold lower equimolar dose than Gal, p < 0.01
  Suppression of tumor growth: 84%
[8]; CWR22Rv1 xenograft
  Efficacy compared with enzalutamide: more efficacious than enzalutamide
